Experimental data taken from ChEMBL document CHEMBL1136923, “Highly potent, orally available anti-inflammatory broad-spectrum chemokine inhibitors” (J Med Chem, 2009).

What was measured:
[1] = Fractional bioavailability in Sprague-Dawley rat at 3 mg/kg, po administered as single dose; format: ADME, organism-based; details: in vivo
Outline: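 Male Sprague-Dawley rats, three per compound, receive a single oral dose by gavage in 1% carboxymethylcellulose in 0.9% saline, with food and water ad libitum. Plasma is sampled from 5 to 480 min and drug is quantified by positive-mode LC/MS/MS after acetonitrile/formic acid extraction. The lower limit of quantitation is about 2 ng/mL. Exposure is AUC(0→t) by the linear/log trapezoidal rule, and F is oral fractional bioavailability.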

THP-1 [2] = assay: Toxicity in human THP1 cells assessed as change in cell size at 0.1 nM by forward scatter flow cytometry relative to control; format: cell-based; details: thp-1, 0.0001 µM
Mus musculus [3] = assay: Antiinflammatory activity in mouse assessed as inhibition of LPS-induced TNFalpha upregulation at 0.0075 mg, sc measured 2 hrs after LPS challenge; format: functional
Outline: (§1)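 Murine sublethal endotoxemia: LPS given intraperitoneally, with serum TNF-α measured 2 h after the LPS injection as the end point. Compound was given subcutaneously or orally. Vehicle was 0.6% DMSO and 1% carboxymethylcellulose (final concentrations) in sterile water. Effect is reported as % relative to control.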

[4] = AUC (0 to t) in Sprague-Dawley rat at 1 mg/kg, iv administered as single dose; format: ADME, organism-based, Plasma; design: dose 1 mg/kg, route intravenous; details: Sprague-Dawley, plasma
Outline: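 Male Sprague-Dawley rats, three per compound per route, single dose. IV vehicle 5% DMSO in 0.9% saline; oral gavage vehicle 1% carboxymethylcellulose in 0.9% saline; fed ad libitum. Plasma taken 5–480 min post-dose, extracted with 0.1% formic acid in acetonitrile, quantified by LC/MS/MS (positive mode). AUC(0–t) by linear/log trapezoidal rule; IV curve back-extrapolated assuming initial volume 0.26 L/kg.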

Mus musculus [5] = assay: Antiinflammatory activity in mouse assessed as inhibition of LPS-induced TNFalpha upregulation at 0.25 mg, sc measured 2 hrs after LPS challenge; format: functional; outline: as §1
[6] = biological target: T1, C-C chemokine receptor type 1 (Homo sapiens) (UniProt P32246); assay: Antagonist activity at CCR1 in human THP1 cells assessed as inhibition of CCL3-induced chemotaxis at 0.01 nM after 2 hrs by microtiter format trans-well migration assay; format: functional, cell-based; details: THP-1
T1 sequence (whole entry): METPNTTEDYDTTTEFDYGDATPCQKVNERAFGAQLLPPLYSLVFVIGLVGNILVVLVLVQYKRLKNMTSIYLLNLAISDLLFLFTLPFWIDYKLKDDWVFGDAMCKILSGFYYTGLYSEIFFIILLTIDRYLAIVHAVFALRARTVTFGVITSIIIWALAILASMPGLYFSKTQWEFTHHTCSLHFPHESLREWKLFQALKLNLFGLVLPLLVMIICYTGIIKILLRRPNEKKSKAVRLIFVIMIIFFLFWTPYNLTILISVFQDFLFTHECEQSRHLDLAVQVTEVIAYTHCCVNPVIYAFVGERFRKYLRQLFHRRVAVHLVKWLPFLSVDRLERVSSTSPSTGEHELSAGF
Outline: (§2)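 Microtiter trans-well migration assay in Gey's balanced salt solution with 1 mg/mL endotoxin-free BSA, no fetal calf serum. Migration ran 2 h at 37 °C. Compounds dissolved in DMSO and added to both top and bottom compartments, final DMSO 1%.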

Mus musculus [7] = assay: Antiinflammatory activity in mouse assessed as inhibition of LPS-induced TNFalpha upregulation at 830 pg, sc measured 2 hrs after LPS challenge; format: functional
Outline: (§3)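 Murine sublethal LPS endotoxemia screen. LPS is injected intraperitoneally and serum TNF-α is measured 2 h later as the end point. Compound is given subcutaneously or orally in a vehicle of 0.6% DMSO plus 1% carboxymethylcellulose (final concentrations) in sterile water. Values are % relative to control.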

[8] = biological target: T1, C-C chemokine receptor type 1 (Homo sapiens); assay: Antagonist activity at CCR1 in human THP1 cells assessed as inhibition of CCL3-induced chemotaxis at 100 nM after 2 hrs by microtiter format trans-well migration assay; format: functional, cell-based; details: THP-1; outline: as §2
Mus musculus [9] = assay: Antiinflammatory activity in sc dosed mouse assessed as inhibition of LPS-induced TNFalpha upregulation measured 2 hrs after LPS challenge relative to control; format: functional; outline: as §3
[10] = biological target: C-C chemokine receptor type 5 (Homo sapiens) (UniProt P51681); assay: Antagonist activity at CCR5 in human THP1 cells assessed as inhibition of CCL5-induced chemotaxis at 1 nM after 2 hrs by microtiter format trans-well migration assay; format: functional, cell-based; details: THP-1; outline: as §2
Mus musculus [11] = assay: Antiinflammatory activity in mouse assessed as inhibition of LPS-induced TNFalpha upregulation at 0.025 mg, sc measured 2 hrs after LPS challenge; format: functional; outline: as §1
Mus musculus [12] = assay: Antiinflammatory activity in mouse assessed as inhibition of LPS-induced TNFalpha upregulation at 0.0025 mg, sc measured 2 hrs after LPS challenge; format: functional; outline: as §1
THP-1 [13] = assay: Endogenous chemoattractant activity at human THP1 cells assessed as cell migration at 1 uM after 2 hrs by microtiter format trans-well migration assay; format: functional
[14] = biological target: T2, C5a anaphylatoxin chemotactic receptor 1 (Homo sapiens) (UniProt P21730); assay: Antagonist activity at C5a receptor in human PMNC assessed as inhibition of C5a-induced chemotaxis at 100 nM after 2 hrs by microtiter format trans-well migration assay; format: functional; outline: as §2
T2 sequence (whole entry): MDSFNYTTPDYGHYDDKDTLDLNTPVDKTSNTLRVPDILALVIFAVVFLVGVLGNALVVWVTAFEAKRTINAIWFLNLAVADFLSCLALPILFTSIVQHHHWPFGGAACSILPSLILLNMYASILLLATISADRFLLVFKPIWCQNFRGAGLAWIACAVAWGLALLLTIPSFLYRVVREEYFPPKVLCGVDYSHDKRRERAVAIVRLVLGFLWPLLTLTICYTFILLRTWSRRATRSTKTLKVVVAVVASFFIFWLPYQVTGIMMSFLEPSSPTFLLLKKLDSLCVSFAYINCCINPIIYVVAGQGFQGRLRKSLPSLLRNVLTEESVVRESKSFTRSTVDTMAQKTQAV

Mus musculus [15] = assay: Antiinflammatory activity in mouse assessed as inhibition of LPS-induced TNFalpha upregulation at 0.025 mg, po measured 2 hrs after LPS challenge; format: functional; outline: as §1
[16] = Antagonist activity at Interleukin-8 receptor in human PMNC assessed as inhibition of CXCL8-induced chemotaxis at 10 nM after 2 hrs by microtiter format trans-well migration assay; format: functional; outline: as §2
[17] = Volume of distribution at steady state in Sprague-Dawley rat at 1 mg/kg, iv administered as single dose; format: ADME, organism-based; design: dose 1 mg/kg, route intravenous; details: in vivo, read-out: Vdss
Outline: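 Male Sprague-Dawley rats, three per compound, receive a single intravenous dose in 5% DMSO in 0.9% saline. Food and water are given ad libitum. Plasma is taken at 5, 15, 30, 60, 120, 180, 240 and 480 min. Drug is measured by LC/MS/MS after extraction with 0.1% formic acid in acetonitrile. The curve is back-extrapolated to time zero assuming an initial volume of 0.26 L/kg.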

[18] = Antagonist activity at Interleukin-8 receptor in human PMNC assessed as inhibition of CXCL8-induced chemotaxis at 1000 nM after 2 hrs by microtiter format trans-well migration assay; format: functional; outline: as §2
[19] = Antagonist activity at Interleukin-8 receptor in human PMNC assessed as inhibition of CXCL8-induced chemotaxis at 0.1 nM after 2 hrs by microtiter format trans-well migration assay; format: functional; outline: as §2

Chain of C-C chemokine receptor type 5 (Homo sapiens) (P51681 whole entry, looked up): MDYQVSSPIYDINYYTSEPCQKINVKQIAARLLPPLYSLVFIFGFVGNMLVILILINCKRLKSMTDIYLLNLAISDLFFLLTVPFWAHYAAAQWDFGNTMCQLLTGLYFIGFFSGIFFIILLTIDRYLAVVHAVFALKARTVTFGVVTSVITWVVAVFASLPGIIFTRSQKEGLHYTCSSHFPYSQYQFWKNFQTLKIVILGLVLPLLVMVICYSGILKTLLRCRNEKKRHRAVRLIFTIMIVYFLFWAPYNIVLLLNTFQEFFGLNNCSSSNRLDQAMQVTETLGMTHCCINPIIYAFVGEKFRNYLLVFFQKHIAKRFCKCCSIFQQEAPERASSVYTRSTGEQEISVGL

Structure (SMILES): CCCCCCCCCCC(C)(C)C(=O)N[C@H]1CCCCNC1=O
- bioavailability [1]: 16%
- fold change (FC) (THP-1 [2]): 1.04
- inhibition (INH) (Mus musculus [3]): 63%
- AUC(0-t) [4]: 0.395 µg·h/mL
- inhibition (INH) (Mus musculus [5]): 79%
- inhibition [6]: 21%
- inhibition (INH) (Mus musculus [7]): 18%
- inhibition [8]: 95%
- inhibition (INH) (Mus musculus [9]): 70%
- inhibition [10]: 56%
- inhibition (INH) (Mus musculus [11]): 64%
- inhibition (INH) (Mus musculus [12]): 57%
- Activity (THP-1 [13]): 4626%
- inhibition [14]: 16%
- inhibition (INH) (Mus musculus [15]): 44%
- inhibition at 0.01 µM [16]: 121%
- Vd [17]: 2 L/kg
- inhibition at 1 µM [18]: 122%
- inhibition at 0.0001 µM [19]: 12.5%
